The values that follow come from ChEMBL document CHEMBL4477182, “Evaluation of the Intestinal Absorption Mechanism of Casearin X in Caco-2 Cells with Modified Carboxylesterase Activity” (J Nat Prod, 2016).

For orientation: half-life means the time in which the quantity being followed falls by half.

Data set [1] can be described thus: Permeability from apical to basolateral side in human Caco2 cells assessed as drug recovery at 2 uM after 120 mins in absence of CES inhibitor BNPP by LC-MS method. The conditions noted are these: Caco-2, read-out: Drug recovery. The data set is classed as ADME, cell-based. Put shortly:
(§1)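 Caco-2 monolayers grown 19−21 days on Transwell inserts. Pretreated 40 min at 37 °C with 200 μM BNPP in HBSS on both sides, or sham HBSS, then 40 min DMEM washout. Monolayers with TEER >250 Ω cm2 were dosed at 2 μM (1% DMSO) on the donor side; basolateral buffer had 4% FBS. Shaken at 37 °C. Buffer, cell and plastic extracts at 10, 60 and 120 min were measured by LC-MS for total recovery; mean(SD), n = 3.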
(In general: Passage across Caco-2 layers is used to estimate intestinal permeability.)

Data set [2] in a line: Permeability from apical to basolateral side in human Caco2 cells assessed as drug recovery at 2 uM after 60 mins in presence of CES inhibitor BNPP by LC-MS method. In kind it is ADME, cell-based. Conditions: Caco-2, with BNPP (CES inhibitor), concentration not stated, read-out: Drug recovery. The procedure, abridged: as §1
Data set [3] in a line: Permeability from apical to basolateral side in human Caco2 cells assessed as drug recovery at 2 uM after 60 mins in absence of CES inhibitor BNPP by LC-MS method. The data set is classed as ADME, cell-based. The conditions noted are these: Caco-2, read-out: Drug recovery. Put shortly:
as §1

Data set [4] is described as follows: Permeability from basolateral to apical side in human Caco2 cells assessed as drug recovery at 2 uM after 120 mins in presence of CES inhibitor BNPP by LC-MS method. The data set is classed as ADME, cell-based. Conditions: Caco-2, with BNPP (CES inhibitor), concentration not stated, read-out: Drug recovery. Put shortly:
as §1

The nature of data set [5]: Permeability from apical to basolateral side in human Caco2 cells assessed as drug recovery at 2 uM after 10 mins in absence of CES inhibitor BNPP by LC-MS method. Conditions: Caco-2, read-out: Drug recovery. In kind it is ADME, cell-based. Put shortly: as §1
Data set [6] can be described thus: Permeability from basolateral to apical side in human Caco2 cells assessed as drug recovery at 2 uM after 60 mins in absence of CES inhibitor BNPP by LC-MS method. The data set is classed as ADME, cell-based. The conditions noted are these: Caco-2, read-out: Drug recovery. The procedure, abridged: as §1
Data set [7] has as its target T1, CE2 (cocaine esterase) (Homo sapiens, UniProt O00748).
T1 sequence (O00748 whole entry): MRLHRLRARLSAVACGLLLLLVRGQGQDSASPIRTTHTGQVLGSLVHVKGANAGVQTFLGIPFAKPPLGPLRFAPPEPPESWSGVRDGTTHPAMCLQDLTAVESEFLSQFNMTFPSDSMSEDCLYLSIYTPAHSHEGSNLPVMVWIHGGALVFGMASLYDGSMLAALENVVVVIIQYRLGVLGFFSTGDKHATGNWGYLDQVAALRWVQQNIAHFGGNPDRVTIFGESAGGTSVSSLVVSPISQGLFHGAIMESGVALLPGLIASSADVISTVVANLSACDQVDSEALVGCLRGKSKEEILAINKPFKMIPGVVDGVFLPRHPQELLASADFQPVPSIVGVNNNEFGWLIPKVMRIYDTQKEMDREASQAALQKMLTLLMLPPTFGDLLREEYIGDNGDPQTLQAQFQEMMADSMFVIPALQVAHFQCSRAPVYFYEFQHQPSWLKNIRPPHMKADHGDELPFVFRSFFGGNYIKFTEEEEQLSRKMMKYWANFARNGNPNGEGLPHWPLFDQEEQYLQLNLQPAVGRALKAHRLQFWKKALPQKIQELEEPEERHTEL
Nature of the data set: Drug metabolism assessed as human CE2-mediated compound hydrolysis by measuring compound half life at 1 uM incubated for 30 mins by LC-MS analysis. In kind it is ADME. Conditions: human CE2 enzyme. Put shortly:
(§2)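 Purified human hCE2 (0.2 μg/mL) in 90 mM KH2PO4, 40 mM KCl, pH 7.3, preincubated 5 min at 37 °C. Reaction started with 1 μM substrate (0.1% DMSO final) and sampled every 5 min to 30 min, in triplicate. Quenched with ice-cold acetonitrile and quantified by LC-MS (SIM, m/z 555 Na adduct). Half-life = ln 2 / slope of ln % remaining versus time.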

Data set [8] in a line: Permeability from basolateral to apical side in human Caco2 cells assessed as drug recovery at 2 uM after 120 mins in absence of CES inhibitor BNPP by LC-MS method. In kind it is ADME, cell-based. Conditions: Caco-2, read-out: Drug recovery. Put shortly: as §1
Data set [9] is described as follows: Permeability from apical to basolateral side in human Caco2 cells assessed as drug recovery at 2 uM after 10 mins in presence of CES inhibitor BNPP by LC-MS method. In kind it is ADME, cell-based. Conditions: Caco-2, with BNPP (CES inhibitor), concentration not stated, read-out: Drug recovery. The procedure, abridged: as §1
A further data set concerns the target T2, Cocaine esterase (Homo sapiens, UniProt O00748).
T2 sequence (O00748 whole entry): T1 sequence (O00748 whole entry)
The experiment in a line: Drug metabolism assessed as human CE2-mediated compound hydrolysis by measuring specific activity of enzyme per mg of protein at 1 uM incubated for 30 mins. In kind it is ADME. Conditions: 0.5 h. The procedure, abridged:
as §2

Data set [10] can be described thus: Permeability from apical to basolateral side in human Caco2 cells assessed as drug recovery at 2 uM after 120 mins in presence of CES inhibitor BNPP by LC-MS method. In kind it is ADME, cell-based. The conditions noted are these: Caco-2, with BNPP (CES inhibitor), concentration not stated, read-out: Drug recovery. The procedure, abridged: as §1
For data set [11], the target named is T1, CE2 (cocaine esterase). The experiment in a line: Drug metabolism assessed as human CE2-mediated compound hydrolysis at 1 uM incubated for 30 mins measured every 5 mins by LC-MS analysis. Conditions: human CE2 enzyme, read-out: Drug metabolism. The data set is classed as ADME. The procedure, abridged: as §2
Data set [12] in a line: Permeability from basolateral to apical side in human Caco2 cells assessed as drug recovery at 2 uM after 60 mins in presence of CES inhibitor BNPP by LC-MS method. The data set is classed as ADME, cell-based. The conditions noted are these: Caco-2, with BNPP (CES inhibitor), concentration not stated, read-out: Drug recovery. Put shortly:
as §1

The nature of data set [13]: Cytotoxicity against human Caco2 cells assessed as cell viability at 2 uM after 5 hrs by MTT assay relative to control. Conditions: Caco-2 cells, read-out: Activity. In kind it is cell-based. The procedure, abridged:
(§3)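 Caco-2 cells (passage 60−65) seeded at 1.14 × 10^5 cells/cm2, grown 24 h, then exposed in transport buffer (pH 7.4) to 1, 2, 3, 4, 5 and 10 μM for 5 h at 37 °C, 8% CO2. After a DPBS wash, MTT was added for 2 h. A 1% DMSO blank gave background. n = 18; ANOVA with Bonferroni test.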
On the technique in general: Formazan colour is commonly taken as a measure of viable cells.

For the next data set, the system named is Caco-2. The experiment in a line: Cytotoxicity against human Caco2 cells assessed as reduction in cell viability after 5 hrs by MTT assay. In kind it is cell-based. Conditions: caco-2, 5 h. Put shortly: as §3
The nature of data set [14]: Permeability from basolateral to apical side in human Caco2 cells assessed as drug recovery at 2 uM after 10 mins in presence of CES inhibitor BNPP by LC-MS method. The conditions noted are these: Caco-2, with BNPP (CES inhibitor), concentration not stated, read-out: Drug recovery. The data set is classed as ADME, cell-based. The procedure, abridged: as §1
The nature of data set [15]: Permeability from basolateral to apical side in human Caco2 cells assessed as drug recovery at 2 uM after 10 mins in absence of CES inhibitor BNPP by LC-MS method. In kind it is ADME, cell-based. Conditions: Caco-2, read-out: Drug recovery. Put shortly:
as §1

Data set [16] is described as follows: Cytotoxicity against human Caco2 cells assessed as cell viability at 1 uM after 5 hrs by MTT assay relative to control. The conditions noted are these: Caco-2 cells, read-out: Activity. In kind it is cell-based. The procedure, abridged:
as §3

In the case of `C=C/C(C)=C\C[C@]1(C)[C@H](C)C[C@H](O)[C@@]23C(=C[C@H](OC(=O)CCC)C[C@@H]12)[C@@H](OC(=O)CCC)O[C@H]3OC(C)=O`, the recovery at 2 h, 2 µM in data set [1] turned out to be 12%; in data set [4], 92.9%; in data set [8] it was 27.6%; in data set [10], 87.4%. Besides, the recovery at 1 h, 2 µM in data set [2] was found to be 87.2%; in data set [3] it was 33.3%; in data set [6], 46.5%; in data set [12], 89.3%. Further, the recovery at 10 min, 2 µM in [5] was 68.4%; in data set [9] it was 85.4%; in data set [14] it was 93.9%; in [15], 74.4%. Besides, the half-life at 1 µM at CE2 (cocaine esterase) [7] was 49.5 min. The Drug metabolism on Cocaine esterase was 55.8 pmol/min. The metabolised at 0.5 h, 1 µM on CE2 (cocaine esterase) [11] is 30%. Besides, the viability at 5 h, 2 µM in [13] came out at 97.9%. Further, the Activity result in the data set with Caco-2 is recorded as “Dose-dependent effect”. For the same compound, the viability at 5 h, 1 µM in [16] stood at 98.9%.
